Source: ChEMBL document CHEMBL3745670, “Synthesis and biological evaluation of novel lipoamino acid derivatives” (Bioorg Med Chem Lett, 2016)
≈ marks a conversion by molar mass, not a printed value.

What was measured:
Micrococcus luteus [1] = experiment: Antibacterial activity against Micrococcus luteus MTCC 2470 after 24 hrs by well diffusion assay; format: functional; details: MTCC 2470, 24 h
Staphylococcus aureus [2] = experiment: Antibacterial activity against Staphylococcus aureus MTCC 96 after 24 hrs by well diffusion assay; format: functional; details: MTCC 96, 24 h
Staphylococcus aureus [3] = experiment: Antibacterial activity against Staphylococcus aureus MLS-16 MTCC 2940 after 24 hrs by well diffusion assay; format: functional; details: MLS-16 MTCC 2940, 24 h
Candida albicans [4] = experiment: Antifungal activity against Candida albicans MTCC 3017 after 24 hrs by well diffusion assay; format: functional; details: MTCC 3017, 24 h
Outline: (§1)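 Well diffusion screen against Candida and related fungal strains. Read-out is MIC in µg/mL, with miconazole as the reference drug.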

Bacillus subtilis [5] = experiment: Antibacterial activity against Bacillus subtilis MTCC 121 after 24 hrs by well diffusion assay; format: functional; details: MTCC 121, 24 h
Escherichia coli = experiment: Antibacterial activity against Escherichia coli MTCC 739 after 24 hrs by well diffusion assay; format: functional; details: MTCC 739, 24 h
Raoultella planticola = experiment: Antibacterial activity against Klebsiella planticola MTCC 530 after 24 hrs by well diffusion assay; format: functional; details: MTCC 530, 24 h
Pseudomonas aeruginosa = experiment: Antibacterial activity against Pseudomonas aeruginosa MTCC 2453 after 24 hrs by well diffusion assay; format: functional; details: MTCC 2453, 24 h
Micrococcus luteus [6] = experiment: Bactericidal activity against Micrococcus luteus MTCC 2470 after 24 hrs; format: functional; details: MTCC 2470, 24 h
Outline: (§2)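 Minimum bactericidal concentration was determined on four Gram-positive strains, for the compounds active in the preliminary antibacterial screen.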

Staphylococcus aureus [7] = experiment: Bactericidal activity against Staphylococcus aureus MTCC 96 after 24 hrs; format: functional; details: MTCC 96, 24 h; outline: as §2
Staphylococcus aureus [8] = experiment: Bactericidal activity against Staphylococcus aureus MLS-16 MTCC 2940 after 24 hrs; format: functional; details: MLS-16 MTCC 2940, 24 h; outline: as §2
Bacillus subtilis [9] = experiment: Bactericidal activity against Bacillus subtilis MTCC 121 after 24 hrs by well diffusion assay; format: functional; details: MTCC 121, 24 h; outline: as §2
Micrococcus luteus [10] = experiment: Antibiofilm activity against Micrococcus luteus MTCC 2470 after 24 hrs by crystal violet staining based method; format: functional, organism-based; details: MTCC 2470, 24 h
Outline: (§3)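 Biofilm inhibition was tested on the four Gram-positive strains, using crystal violet staining.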

Staphylococcus aureus [11] = experiment: Antibiofilm activity against Staphylococcus aureus MTCC 96 after 24 hrs by crystal violet staining based method; format: functional, organism-based; details: MTCC 96, 24 h; outline: as §3
Staphylococcus aureus [12] = experiment: Antibiofilm activity against Staphylococcus aureus MLS-16 MTCC 2940 after 24 hrs by crystal violet staining based method; format: functional, organism-based; details: MLS-16 MTCC 2940, 24 h; outline: as §3
Bacillus subtilis [13] = experiment: Antibiofilm activity against Bacillus subtilis MTCC 121 after 24 hrs by well diffusion assay by crystal violet staining based method; format: functional, organism-based; details: MTCC 121, 24 h; outline: as §3
Candida albicans [14] = experiment: Antifungal activity against Candida albicans MTCC 183 after 24 hrs by well diffusion assay; format: functional; details: MTCC 183, 24 h; outline: as §1
Candida albicans [15] = experiment: Antifungal activity against Candida albicans MTCC 227 after 24 hrs by well diffusion assay; format: functional; details: MTCC 227, 24 h; outline: as §1
Candida albicans [16] = experiment: Antifungal activity against Candida albicans MTCC 854 after 24 hrs by well diffusion assay; format: functional; details: MTCC 854, 24 h; outline: as §1
Candida albicans [17] = experiment: Antifungal activity against Candida albicans MTCC 1637 after 24 hrs by well diffusion assay; format: functional; details: MTCC 1637, 24 h; outline: as §1
Candida albicans [18] = experiment: Antifungal activity against Candida albicans MTCC 3018 after 24 hrs by well diffusion assay; format: functional; details: MTCC 3018, 24 h; outline: as §1
Candida albicans [19] = experiment: Antifungal activity against Candida albicans MTCC 3958 after 24 hrs by well diffusion assay; format: functional; details: MTCC 3958, 24 h; outline: as §1
Candida albicans [20] = experiment: Antifungal activity against Candida albicans MTCC 4748 after 24 hrs by well diffusion assay; format: functional; details: MTCC 4748, 24 h; outline: as §1
Candida albicans [21] = experiment: Antifungal activity against Candida albicans MTCC 7315 after 24 hrs by well diffusion assay; format: functional; details: MTCC 7315, 24 h; outline: as §1
Candida parapsilosis [22] = experiment: Antifungal activity against Candida parapsilosis MTCC 1744 after 24 hrs by well diffusion assay; format: functional; details: Lodderomyces parapsilosis, MTCC 1744, 24 h; outline: as §1
[Candida] aaseri = Antifungal activity against Candida aaseri MTCC 1962 after 24 hrs by well diffusion assay; format: functional; details: Yamadazyma aaseri, MTCC 1962, 24 h; outline: as §1
Nakaseomyces glabratus = experiment: Antifungal activity against Candida glabrata MTCC 3019 after 24 hrs by well diffusion assay; format: functional; details: MTCC 3019, 24 h; outline: as §1
Pichia kudriavzevii = experiment: Antifungal activity against Pichia kudriavzevii MTCC 3020 after 24 hrs by well diffusion assay; format: functional; details: MTCC 3020, 24 h; outline: as §1
Pichia sporocuriosa = experiment: Antifungal activity against Issatchenkia hanoiensis MTCC 4755 after 24 hrs by well diffusion assay; format: functional; details: MTCC 4755, 24 h; outline: as §1
[23] = Cytotoxicity against human DU145 cells by MTT assay; format: functional, cell-based; details: DU-145
HepG2 = experiment: Cytotoxicity against human HepG2 cells by MTT assay; format: functional, cell-based
[24] = Cytotoxicity against human SKOV3 cells by MTT assay; format: functional, cell-based; details: SK-OV-3
MDA-MB-231 = experiment: Cytotoxicity against human MDA-MB-231 cells by MTT assay; format: functional, cell-based
Candida parapsilosis [25] = experiment: Inhibition of ergosterol biosynthesis in Candida parapsilosis MTCC 1744 assessed as mean ergosterol content at 2 ug/ml after 20 hrs by spectrophotometric analysis (Rvb=1.62 +/- 0.08 ug/ml); format: functional
Candida parapsilosis [26] = experiment: Inhibition of ergosterol biosynthesis in Candida parapsilosis MTCC 1744 assessed as mean ergosterol content at 4 ug/ml after 20 hrs by spectrophotometric analysis (Rvb=1.62 +/- 0.08 ug/ml); format: functional
Candida parapsilosis [27] = experiment: Inhibition of ergosterol biosynthesis in Candida parapsilosis MTCC 1744 assessed as mean ergosterol content at 8 ug/ml after 20 hrs by spectrophotometric analysis (Rvb=1.62 +/- 0.08 ug/ml); format: functional
Candida parapsilosis [28] = experiment: Inhibition of ergosterol biosynthesis in Candida parapsilosis MTCC 1744 assessed as mean ergosterol content at 16 ug/ml after 20 hrs by spectrophotometric analysis (Rvb=1.62 +/- 0.08 ug/ml); format: functional

## CCCCCCCCC(CCCCCCCCC(=O)OC)SCC(=O)N[C@@H](C)C(=O)OC (stereo not given in full)
Micrococcus luteus [1]
  MIC: 7.8 µg/mL (≈ 16.5 µM)
Staphylococcus aureus [2]
  MIC: 15.6 µg/mL (≈ 32.9 µM)
Staphylococcus aureus [3]
  MIC: 7.8 µg/mL (≈ 16.5 µM)
Candida albicans [4]
  MIC: 7.8 µg/mL (≈ 16.5 µM)
Bacillus subtilis [5]
  MIC: 3.9 µg/mL (≈ 8.23 µM)
Escherichia coli
  MIC: > 125 µg/mL
Raoultella planticola
  MIC: > 125 µg/mL
Pseudomonas aeruginosa
  MIC: > 125 µg/mL
Micrococcus luteus [6]
  MBC: 7.8 µg/mL (≈ 16.5 µM)
Staphylococcus aureus [7]
  MBC: 31.2 µg/mL (≈ 65.9 µM)
Staphylococcus aureus [8]
  MBC: 15.6 µg/mL (≈ 32.9 µM)
Bacillus subtilis [9]
  MBC: 7.8 µg/mL (≈ 16.5 µM)
Micrococcus luteus [10]
  IC50: 4.1 µM
Staphylococcus aureus [11]
  IC50: 9.3 µM
Staphylococcus aureus [12]
  IC50: 3.2 µM
Bacillus subtilis [13]
  IC50: 2800 nM
Candida albicans [14]
  MFC: 15.6 µg/mL (≈ 32.9 µM)
  MIC: 7.8 µg/mL (≈ 16.5 µM)
Candida albicans [15]
  MFC: 31.2 µg/mL (≈ 65.9 µM)
  MIC: 15.6 µg/mL (≈ 32.9 µM)
Candida albicans [16]
  MFC: 62.5 µg/mL (≈ 132 µM)
  MIC: 31.2 µg/mL (≈ 65.9 µM)
Candida albicans [17]
  MFC: 31.2 µg/mL (≈ 65.9 µM)
  MIC: 31.2 µg/mL (≈ 65.9 µM)
Candida albicans [18]
  MFC: 31.2 µg/mL (≈ 65.9 µM)
  MIC: 15.6 µg/mL (≈ 32.9 µM)
Candida albicans [19]
  MFC: 15.6 µg/mL (≈ 32.9 µM)
  MIC: 7.8 µg/mL (≈ 16.5 µM)
Candida albicans [20]
  MFC: 15.6 µg/mL (≈ 32.9 µM)
  MIC: 15.6 µg/mL (≈ 32.9 µM)
Candida albicans [21]
  MFC: 31.2 µg/mL (≈ 65.9 µM)
  MIC: 15.6 µg/mL (≈ 32.9 µM)
Candida parapsilosis [22]
  MFC: 7.8 µg/mL (≈ 16.5 µM)
  MIC: 7.8 µg/mL (≈ 16.5 µM)
[Candida] aaseri
  MFC: 31.2 µg/mL (≈ 65.9 µM)
  MIC: 15.6 µg/mL (≈ 32.9 µM)
Nakaseomyces glabratus
  MFC: 31.2 µg/mL (≈ 65.9 µM)
  MIC: 31.2 µg/mL (≈ 65.9 µM)
Pichia kudriavzevii
  MFC: 15.6 µg/mL (≈ 32.9 µM)
  MIC: 15.6 µg/mL (≈ 32.9 µM)
Pichia sporocuriosa
  MFC: 31.2 µg/mL (≈ 65.9 µM)
  MIC: 15.6 µg/mL (≈ 32.9 µM)
[23]
  IC50: 154 µM
HepG2
  IC50: 102 µM
[24]
  IC50: 114 µM
MDA-MB-231
  IC50: 98.7 µM
Candida parapsilosis [25]
  Activity: 1.41 µg/mL
Candida parapsilosis [26]
  Activity: 0.63 µg/mL
Candida parapsilosis [27]
  Activity: 0.38 µg/mL
Candida parapsilosis [28]
  Activity: 0.11 µg/mL
